By inhibition is commonly meant the percentage by which the read-out fell short of the control. As usually defined, the Kd is the concentration at which binding is half-saturated. What is called inhibition in vivo is the change of the read-out against control, counted positive when it falls. In general, IC50 refers to the midpoint of a concentration-inhibition curve.

Data set [1] concerns the target T1, Advanced glycosylation end product-specific receptor (Homo sapiens, UniProt Q15109). Put plainly: Inhibition of human recombinant biotinylated receptor for advanced glycation end product expressed in Escherichia coli DE3 assessed as inhibition of binding to amyloid beta (1 to 42) at 20 uM after 60 mins by TMB-ELISA. Summed up:
(§1)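 Biotinylated human RAGE (1 μg, made in Origami2(DE3) with BirA) incubated on a streptavidin plate with oligomeric Aβ (10 μM stock pre-aggregated 24 h at 4 °C; 1 μL per well). Compound 20 μM in TBS-T/2.5% BSA, 60 min at ambient temperature. Bound Aβ detected with HRP-4G8 (1:1000) for 60 min, then TMB, read at 450 nm. Duplicates, mean ± SD.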
On the technique in general: An ELISA detects its analyte on a solid surface through an enzyme-linked reagent.

The target of data set [2] is T1, Advanced glycosylation end product-specific receptor. Put plainly: Binding affinity to human recombinant biotinylated receptor for advanced glycation end product expressed in Escherichia coli DE3 after 1 min by surface plasmon resonance assay. Summed up: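 SPR with biotinylated RAGE captured to saturation on Neutravidin-coated chip channels, with a blank reference channel. Running buffer TBS (pH 7.4) with 0.05% Tween 20. Compounds serially diluted 50 to 3.1 μM in 2% DMSO, injected 1 min at 100 μL/min, then 400 s buffer dissociation. Responses reference-subtracted. Constants from a global Langmuir 1:1 fit.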

The subject of data set [3] is Mus musculus. Description: Toxicity against transgenic mouse expressing PS1/APP swedish mutant assessed as lethality at 50 mg/kg/day, po administered for 3 months measured after 2 months. In kind it is organism-based. Further details: route oral. The following applies: in vivo, 1461 h. Summed up:
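Male APPsw/PS1 transgenic mice, 6 months old (n = 4−5), dosed by oral gavage at 50 mg/(kg·day) until 9 months of age. Lethality was recorded as a side effect during the study. Cognitive function (Y-maze spontaneous alternation) was assessed after 2 months of dosing.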

The subject of data set [4] is Mus musculus. Put plainly: Procognitive activity in transgenic mouse expressing PS1/APP swedish mutant assessed as spontaneous alteration at 50 mg/kg/day, po administered for 3 months measured after 2 months by Y maze test (reference value: 50.95 +/- 10.8%). In kind it is functional.
Data set [5] concerns Mus musculus. Put plainly: Antialzheimer activity in transgenic mouse expressing PS1/APP swedish mutant assessed as insoluble amyloid beta (1 to 42) level per mg of protein in brain at 50 mg/kg/day, po for 3 months by ELISA (reference value: 513.73 +/- 219.56 ng per mg of protein). The class given is functional.
Data set [6] has as its system Mus musculus. Description: Antialzheimer activity in transgenic mouse expressing PS1/APP swedish mutant assessed as soluble amyloid beta (1 to 42) level per mg of protein in brain at 50 mg/kg/day, po for 3 months by ELISA (reference value: 17.34 +/- 5.17 ng per mg of protein). The class given is functional.
The test system of data set [7] is Mus musculus. Description: Antialzheimer activity in transgenic mouse expressing PS1/APP swedish mutant assessed as insoluble amyloid beta (1 to 40) level per mg of protein in brain at 50 mg/kg/day, po for 3 months by ELISA (reference value: 137.38+/- 58.13 ng per mg of protein). In kind it is functional.
Data set [8] concerns Mus musculus. Put plainly: Antialzheimer activity in transgenic mouse expressing PS1/APP swedish mutant assessed as soluble amyloid beta (1 to 40) level per mg of protein in brain at 50 mg/kg/day, po for 3 months by ELISA (reference value: 8.66 +/- 1.81 ng per mg of protein). The class given is functional.
Data set [9] deals with Mus musculus. Put plainly: Inhibition of RAGE-mediated influx of human amyloid beta (1 to 42) into ICR mouse brain at 25 mg/kg, ip administered 20 mins prior to human amyloid beta (1 to 40)-injection measured after 30 mins by ELISA relative to control. The class given is functional. The following applies: in the assay text read “human amyloid beta (1 to 42)-injection” for “human amyloid beta (1 to 40)-injection”, route intraperitoneal. Summed up: (§2)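 Male ICR mice, 3 months old (n = 4), given test compound 25 mg/kg or vehicle ip. After 20 min, 200 μL of 25 μM human Aβ1−42 in PBS injected into the tail vein and left to circulate 30 min. Retro-orbital blood taken into EDTA tubes before sacrifice. Human Aβ measured in brain extracts (pg/mg protein) and plasma (ng/mL).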

Data set [10] has as its system C6. Put plainly: Cytotoxicity against rat C6 cells at 0.1 to 10 uM after 18 hrs. The class given is cell-based. The following applies: c6, 18 h.
Data set [11] deals with Advanced glycosylation end product-specific receptor (Rattus norvegicus) (UniProt Q63495). Description: Inhibition of receptor for advanced glycation end product binding to amyloid beta 42 in rat C6 cells assessed as NFkappaB activation at 0.1 to 10 uM after 18 hrs by reporter gene assay. The class given is cell-based. In general terms: In a reporter assay the amount or activity of a reporter protein is the signal.

The target in data set [12] is T1, Advanced glycosylation end product-specific receptor. Description: Inhibition of human recombinant biotinylated receptor for advanced glycation end product expressed in Escherichia coli DE3 assessed as inhibition of binding to amyloid beta (1 to 42) after 60 mins by TMB-ELISA. Summed up: as §1
Data set [13] relates to Mus musculus. Description: Reduction in human amyloid beta (1 to 42) level in ICR mouse plasma at 25 mg/kg, ip administered 20 mins prior to human amyloid beta (1 to 40)-injection measured after 30 mins by ELISA relative to control. Further details: scale not given: the % may be the effect or the level left. The following applies: route intraperitoneal, in the assay text read “human amyloid beta (1 to 42)-injection” for “human amyloid beta (1 to 40)-injection”. The class given is functional. An outline of the steps:
as §2

Data set [14] concerns Mus musculus. Put plainly: Inhibition of RAGE-mediated influx of human amyloid beta (1 to 42) into ICR mouse brain at 25 mg/kg, ip administered 20 mins prior to human amyloid beta (1 to 42)-injection measured after 30 mins by ELISA relative to control.

Activity calls are given as the source filed them. No cut-off for these calls is given here.

Advanced glycosylation end product-specific receptor (Rattus norvegicus), sequence (Q63495 whole entry): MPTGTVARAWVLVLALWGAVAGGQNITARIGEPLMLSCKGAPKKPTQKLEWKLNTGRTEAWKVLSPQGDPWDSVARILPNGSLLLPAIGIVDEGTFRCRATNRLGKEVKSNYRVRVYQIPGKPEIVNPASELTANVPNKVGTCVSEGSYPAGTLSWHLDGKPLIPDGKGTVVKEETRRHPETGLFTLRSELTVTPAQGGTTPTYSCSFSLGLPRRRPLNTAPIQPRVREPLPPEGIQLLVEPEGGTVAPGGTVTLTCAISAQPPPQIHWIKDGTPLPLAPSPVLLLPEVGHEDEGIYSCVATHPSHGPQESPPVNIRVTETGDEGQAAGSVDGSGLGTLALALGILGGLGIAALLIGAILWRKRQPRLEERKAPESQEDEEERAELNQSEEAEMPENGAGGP
T1 sequence (Q15109 whole entry): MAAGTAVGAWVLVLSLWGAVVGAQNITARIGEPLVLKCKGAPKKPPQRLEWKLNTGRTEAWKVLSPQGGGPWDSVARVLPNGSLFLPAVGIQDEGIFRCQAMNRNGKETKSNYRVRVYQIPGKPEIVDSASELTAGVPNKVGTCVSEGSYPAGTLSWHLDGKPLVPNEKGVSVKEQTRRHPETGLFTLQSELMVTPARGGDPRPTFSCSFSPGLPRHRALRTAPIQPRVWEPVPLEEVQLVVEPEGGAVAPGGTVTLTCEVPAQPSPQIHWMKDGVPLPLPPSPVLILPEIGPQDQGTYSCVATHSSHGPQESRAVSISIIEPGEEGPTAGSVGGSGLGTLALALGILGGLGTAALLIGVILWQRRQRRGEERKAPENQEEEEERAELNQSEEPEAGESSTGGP

On to `CCN(CC)CCOc1cccc(Nc2nc(C)cc(-c3ccc(OC)cc3)n2)c1`, for which the inhibition in data set [1] was determined as 30.9%.

As for `Cc1nc(NC(=O)CCCO)nc(C)c1OCc1ccccc1`, the inhibition entry in data set [1] is “inactive”.

Consider `CCN(CC)CCOc1ccc(Nc2nc(C)cc(-c3ccccc3)n2)cc1`, for which the inhibition in data set [1] came out at 33%.

Take `CCN(CC)CCCC(=O)Nc1nc(C)c(O)c(C)n1`: the inhibition result in data set [1] was “inactive”.

In the case of `COc1c(C)nc(NC(=O)CCCC(=O)O)nc1C`, the inhibition entry in [1] was “inactive”.

In the case of `CCN(CC)CCOc1cccc(Nc2nc(-c3ccc(Cl)cc3)cc(-n3cccc3)n2)c1`, the inhibition in [1] was found to be 26.3%.

Consider `CCN(CC)CCCCNc1nc(C)c(OC)c(C)n1`, for which the inhibition entry in [1] was “inactive”.

Regarding `CCN(CC)CCOc1ccc(Nc2nc(C)cc(-c3ccc(OC)cc3)n2)cc1`, the inhibition in [1] was 31.7%.

Turning to `CCN(CC)CCOc1cccc(Nc2nc(C)cc(C)n2)c1`, in data set [1], the inhibition amounted to 20.8%.

On to `Cc1nc(NC(=O)CCCC(=O)O)nc(C)c1OCc1ccccc1`, for which, in [1], the inhibition result was “inactive”.

Regarding `CCN(CC)CCOc1ccccc1Nc1nc(C)cc(-c2ccc(Cl)cc2)n1`, the inhibition in [1] was 47.2%.

With `CCN(CC)CCOc1ccc(Nc2nc(C)c(OCc3ccccc3)c(C)n2)cc1`, the inhibition in [1] was determined as 14.6%.

For the molecule `CCN(CC)CCOc1cccc(Nc2nc(-c3ccc(Cl)cc3)cc(N3CCN(C)CC3)n2)c1`, the inhibition in data set [1] worked out at 4.5%.

Take `CCN(CC)CCOc1cccc(Nc2nc(-c3ccc(Cl)cc3)cc(N3CCCCC3)n2)c1`: the inhibition in data set [1] was found to be 17.1%.

For `CCN(CC)CCOc1ccc(Nc2nc(C)cc(-c3ccc(OCCc4ccc(Cl)cc4)cc3)n2)cc1`, in [1], the inhibition result was “inactive”.

`CCN(CC)CCOc1ccc(Nc2nc(C)cc(-c3ccc(Oc4ccc(Cl)cc4)cc3)n2)cc1`: the inhibition in data set [1] amounted to 21.1%.

Turning to `CCN(CC)CCOc1ccc(Nc2nc(C)cc(-c3ccc(OCCC4CCCCC4)cc3)n2)cc1`, the inhibition in [1] came to 32.7%.

Regarding `CCN(CC)CCOc1cccc(Nc2nc(C)cc(-c3ccc(Cl)cc3)n2)c1`, in data set [1], the inhibition turned out to be 41.6%.

On to `CCN(CC)CCOc1ccc(Nc2nc(C)cc(-c3ccc(OCCc4ccccc4)cc3)n2)cc1`, for which, in data set [1], the inhibition result is “inactive”.

As to `CCN(CC)CCOc1ccc(Nc2nc(C)cc(C)n2)cc1`, the inhibition in [1] amounted to 16%.

For the molecule `CCN(CC)CCOc1cccc(Nc2nc(-c3ccc(Cl)cc3)cc(-c3ccc(Cl)cc3)n2)c1`, the Activity entry in [2] was “Dose-dependent effect”; in data set [3], “Non-toxic”; in data set [4], 63.6%; in data set [5], 354 ng/mg; in data set [6] it was 12 ng/mg; in data set [7], 98.5 ng/mg. For the same molecule, the values for the Activity in data set [8], in data set [10] and in [13] were 6.25 ng/mg, “Non-toxic” and 3.7%, respectively. Also, the Kd in data set [2] stood at 102 µM. Further, at 25 mg/kg the inhibition in vivo in data set [9] was 34.3%. Moreover, the inhibition result in data set [11] is “Active”. For the same molecule, the 50% inhibitory concentration (IC50) in [12] worked out at 16.5 µM. Besides, the inhibition in data set [1] turned out to be 54%.

On to `CCN(CC)CCCCNc1nc(C)c(OCc2ccccc2)c(C)n1`, for which the inhibition entry in data set [1] was “inactive”.

As for `CCN(CC)CCCC(=O)Nc1nc(C)c(OCc2ccccc2)c(C)n1`, the inhibition entry in [1] was “inactive”.

Turning to `CCN(CC)CCOc1ccc(Nc2nc(C)cc(Nc3ccccc3)n2)cc1`, in [1], the inhibition was determined as 32.7%.

For `CCN(CC)CCOc1ccc(Nc2nc(C)cc(-c3ccc(OC4CCCCC4)cc3)n2)cc1`, the inhibition in [1] was determined as 32.6%.

On to `CCN(CC)CCOc1cccc(Nc2nc(C)cc(-c3ccc(OCCC4CCCCC4)cc3)n2)c1`, for which the Activity result in [10] was “Non-toxic”; in data set [13], 5%. In addition, the inhibition entry in data set [11] was “Active”. In addition, the inhibition in data set [1] is 49.6%. In data set [14], this molecule showed an inhibition in vivo at 25 mg/kg of 12.1%.

Regarding `CCN(CC)CCOc1ccc(Nc2nc(C)cc(-c3ccc(Oc4ccc5ccccc5c4)cc3)n2)cc1`, the inhibition in data set [1] came out at 21.4%.

Consider `CCN(CC)CCCC(=O)Nc1nc(C)c(OC)c(C)n1`, for which the inhibition entry in data set [1] is “inactive”.

For the molecule `CCN(CC)CCOc1ccc(Nc2nc(C)cc(-c3ccc(OCc4ccc(Cl)cc4)cc3)n2)cc1`, in data set [1], the inhibition is 12.7%.

With `CCN(CC)CCOc1ccc(Nc2nc(C)cc(-c3ccc(Cl)cc3)n2)cc1`, the inhibition in data set [1] was found to be 37.1%.

As to `COc1c(C)nc(NC(=O)CCCO)nc1C`, in data set [1], the inhibition entry is “inactive”.

Consider `CCN(CC)CCOc1ccc(Nc2nc(-c3ccc(Cl)cc3)cc(-c3ccc(Cl)cc3)n2)cc1`, for which the inhibition in [1] amounted to 33.6%.

In the case of `CCN(CC)CCOc1ccc(Nc2nc(C)cc(C3CCCCC3)n2)cc1`, the inhibition in data set [1] was found to be 30.6%.

Take `CCN(CC)CCOc1cccc(Nc2nc(-c3ccc(Cl)cc3)cc(N3CCOCC3)n2)c1`: the inhibition in data set [1] was found to be 3.1%.

Turning to `CCN(CC)CCOc1ccccc1Nc1nc(-c2ccc(Cl)cc2)cc(-c2ccc(Cl)cc2)n1`, the Activity entry in data set [10] is given as “Non-toxic”; in data set [13] it was 2.8%. The inhibition result in data set [11] was “Active”. Besides, the IC50 in data set [12] stood at 4.6 µM. In addition, the inhibition in data set [1] came out at 70.8%. The molecule also registered an inhibition in vivo at 25 mg/kg in data set [14] of 18.3%.

As for `CCN(CC)CCOc1cccc(Nc2nc(C)cc(-c3ccc(OC4CCCCC4)cc3)n2)c1`, in data set [1], the inhibition came to 45.6%.

For `CCN(CC)CCOc1ccc(Nc2nc(C)cc(N3CCCCC3)n2)cc1`, the inhibition in data set [1] was found to be 43.3%.

With `CCN(CC)CCCCNc1nc(C)c(O)c(C)n1`, in [1], the inhibition entry was “inactive”.

In the case of `CCN(CC)CCOc1ccc(Nc2nc(C)c(O)c(C)n2)cc1`, the inhibition in [1] stood at 16.2%.
